Assay results reported in ChEMBL document CHEMBL5724801, “EUbOPEN Chemogenomics Library - Multiplex” (2024).
Values joined by “and” are separate entries in the source; they are usually repeats but may differ in a detail not shown here. Equal entries are not always repeated.

System: U2OS
Assay: Multiplex assay against U2OS
Assay type: toxicity, cell-based
Conditions: human
Summary of the method: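 Live cells carried four stains from seeding: Hoechst33342, BioTracker Green Microtubule Cytoskeleton Dye, MitoTracker Red and Annexin V Alexa Fluor 680. They were imaged on a CQ1 microscope at 37°C and 5% CO2 after compound addition. Using CellPathfinder machine-learning gating, cells were split into Hoechst high-intensity objects or normal cells, normal cells into healthy, pyknosed or fragmented nuclei, and pyknosed cells into mitotic or apoptotic; tubulin, mitochondrial-mass and membrane-permeability phenotypes are per cents of healthy-nucleus cells.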

[1] = 12 h, 1 µM, compound concentration 1 uM
[2] = 12 h, 10 µM, compound concentration 10 uM
[3] = 24 h, 1 µM, compound concentration 1 uM
[4] = 24 h, 10 µM, compound concentration 10 uM
[5] = 48 h, 1 µM, compound concentration 1 uM
[6] = 48 h, 10 µM, compound concentration 10 uM

CCOc1ccccc1C(=O)NCC1(N2CCN(CC)CC2)CCCCC1
Population Apoptotic (%) [1]: 45.83% and 31.82% | Population Fragmented Nuclei (%) [1]: 1.72% and 5.19% | Population Healthy Nuclei (%) [1]: 91.38% and 78.52% | Population Hoechst High Intensity Objects (%) [1]: 0% | Population Membrane Permeable-Phenotype (%) [1]: 1.26% and 8.49% | Population Mitotic Cells (%) [1]: 54.17% and 68.18% | Population Normal (%) [1]: 100% | Population Pyknosed Nuclei (%) [1]: 6.9% and 16.3% | Population Tubulin-Different-Phenotype (%) [1]: 0.63% and 0.94% | Total Cell Count [1]: 348 and 135 | Population Apoptotic (%) [2]: 35% and 23.68% | Population Fragmented Nuclei (%) [2]: 1.81% and 4.03% | Population Healthy Nuclei (%) [2]: 80.05% and 70.47% | Population Hoechst High Intensity Objects (%) [2]: 0.23% and 0% | Population Membrane Permeable-Phenotype (%) [2]: 16.15% and 31.43% | Population Mitotic Cells (%) [2]: 65% and 76.32% | Population Normal (%) [2]: 99.77% and 100% | Population Pyknosed Nuclei (%) [2]: 18.14% and 25.5% | Population Tubulin-Different-Phenotype (%) [2]: 49.86% and 44.76% | Total Cell Count [2]: 442 and 149 | Population Apoptotic (%) [3]: 46.15% and 50% | Population Fragmented Nuclei (%) [3]: 1.89% and 5.62% | Population Healthy Nuclei (%) [3]: 87.16% and 80.62% | Population Hoechst High Intensity Objects (%) [3]: 0% | Population Membrane Permeable-Phenotype (%) [3]: 1.21% and 8.53% | Population Mitochondria Different-Phenotype (%) [3]: 0% and 12.4% | Population Mitotic Cells (%) [3]: 53.85% and 50% | Population Normal (%) [3]: 100% | Population Pyknosed Nuclei (%) [3]: 10.95% and 13.75% | Population Tubulin-Different-Phenotype (%) [3]: 0.48% and 1.55% | Total Cell Count [3]: 475 and 160 | Population Apoptotic (%) [4]: 52.04% and 44.44% | Population Fragmented Nuclei (%) [4]: 2.49% and 6.29% | Population Healthy Nuclei (%) [4]: 80.07% and 65.41% | Population Hoechst High Intensity Objects (%) [4]: 0% | Population Membrane Permeable-Phenotype (%) [4]: 8% and 10.58% | Population Mitotic Cells (%) [4]: 47.96% and 55.56% | Population Normal (%) [4]: 100% | Population Pyknosed Nuclei (%) [4]: 17.44% and 28.3% | Population Tubulin-Different-Phenotype (%) [4]: 29.33% and 41.35% | Population Apoptotic (%) [5]: 37.84% and 48.15% | Population Fragmented Nuclei (%) [5]: 2.6% and 4.8% | Population Healthy Nuclei (%) [5]: 88.67% and 71.62% | Population Hoechst High Intensity Objects (%) [5]: 0% | Population Membrane Permeable-Phenotype (%) [5]: 1.33% and 6.1% | Population Mitotic Cells (%) [5]: 62.16% and 51.85% | Population Normal (%) [5]: 100% | Population Pyknosed Nuclei (%) [5]: 8.74% and 23.58% | Population Tubulin-Different-Phenotype (%) [5]: 0.93% and 3.05% | Population Apoptotic (%) [6]: 58.2% and 70.77% | Population Fragmented Nuclei (%) [6]: 2.88% and 5.66% | Population Healthy Nuclei (%) [6]: 83.08% and 63.68% | Population Hoechst High Intensity Objects (%) [6]: 0.11% and 0% | Population Mitotic Cells (%) [6]: 41.8% and 29.23% | Population Normal (%) [6]: 99.89% and 100% | Population Pyknosed Nuclei (%) [6]: 14.04% and 30.66% | Population Tubulin-Different-Phenotype (%) [6]: 15.24% and 28.89%

COCCNc1nc2ccc(C#CC3(O)CCCCC3)cc2n1-c1ccnc(N)n1
Population Apoptotic (%) [1]: 53.85% and 25% | Population Fragmented Nuclei (%) [1]: 1.38% and 4.59% | Population Healthy Nuclei (%) [1]: 91.46% and 77.06% | Population Hoechst High Intensity Objects (%) [1]: 0% | Population Membrane Permeable-Phenotype (%) [1]: 0.9% and 4.76% | Population Mitochondria Different-Phenotype (%) [1]: 0% and 4.76% | Population Mitotic Cells (%) [1]: 46.15% and 75% | Population Normal (%) [1]: 100% | Population Pyknosed Nuclei (%) [1]: 7.16% and 18.35% | Population Tubulin-Different-Phenotype (%) [1]: 0.6% and 0% | Population Apoptotic (%) [2]: 38.46% and 41.03% | Population Fragmented Nuclei (%) [2]: 1.89% and 3.8% | Population Healthy Nuclei (%) [2]: 82.78% and 75% | Population Hoechst High Intensity Objects (%) [2]: 0% | Population Membrane Permeable-Phenotype (%) [2]: 8.26% and 7.25% | Population Mitotic Cells (%) [2]: 61.54% and 58.97% | Population Normal (%) [2]: 100% | Population Pyknosed Nuclei (%) [2]: 15.33% and 21.2% | Population Tubulin-Different-Phenotype (%) [2]: 15.38% and 10.87% | Total Cell Count [2]: 424 and 184 | Population Apoptotic (%) [3]: 34.62% and 40% | Population Fragmented Nuclei (%) [3]: 0.86% and 3.12% | Population Healthy Nuclei (%) [3]: 87.96% and 85.16% | Population Hoechst High Intensity Objects (%) [3]: 0% | Population Membrane Permeable-Phenotype (%) [3]: 0.49% and 4.59% | Population Mitochondria Different-Phenotype (%) [3]: 0.24% and 2.75% | Population Mitotic Cells (%) [3]: 65.38% and 60% | Population Normal (%) [3]: 100% | Population Pyknosed Nuclei (%) [3]: 11.18% and 11.72% | Population Tubulin-Different-Phenotype (%) [3]: 0.73% and 0% | Population Apoptotic (%) [4]: 27.97% and 41.07% | Population Fragmented Nuclei (%) [4]: 1.32% and 3.03% | Population Healthy Nuclei (%) [4]: 76.5% and 68.69% | Population Hoechst High Intensity Objects (%) [4]: 0% | Population Membrane Permeable-Phenotype (%) [4]: 2.7% and 6.62% | Population Mitotic Cells (%) [4]: 72.03% and 58.93% | Population Normal (%) [4]: 100% | Population Pyknosed Nuclei (%) [4]: 22.18% and 28.28% | Population Tubulin-Different-Phenotype (%) [4]: 15.72% and 8.82% | Total Cell Count [4]: 532 and 198 | Population Apoptotic (%) [5]: 38.1% and 52% | Population Fragmented Nuclei (%) [5]: 2.24% and 2.58% | Population Healthy Nuclei (%) [5]: 88.37% and 84.54% | Population Hoechst High Intensity Objects (%) [5]: 0% | Population Membrane Permeable-Phenotype (%) [5]: 0.63% and 0.61% | Population Mitochondria Different-Phenotype (%) [5]: 0% and 2.44% | Population Mitotic Cells (%) [5]: 61.9% and 48% | Population Normal (%) [5]: 100% | Population Pyknosed Nuclei (%) [5]: 9.4% and 12.89% | Population Tubulin-Different-Phenotype (%) [5]: 1.14% and 1.22% | Population Apoptotic (%) [6]: 45.97% and 47.78% | Population Fragmented Nuclei (%) [6]: 2.08% and 1.2% | Population Healthy Nuclei (%) [6]: 81.79% and 62.65% | Population Hoechst High Intensity Objects (%) [6]: 0% | Population Membrane Permeable-Phenotype (%) [6]: 2.38% and 2.56% | Population Mitotic Cells (%) [6]: 54.03% and 52.22% | Population Normal (%) [6]: 100% | Population Pyknosed Nuclei (%) [6]: 16.12% and 36.14% | Population Tubulin-Different-Phenotype (%) [6]: 13.35% and 7.69%
